Measurements as given in publication PMC3483883 (Bioorganic & medicinal chemistry letters, 2012).
Each block holds one compound with its values, some of them ahead of it.

Assays:
[1] = test system: L. infantum promastigotes; conditions: 400 μM, 24 h
[2] = biological target: T1, LdTopIB (Leishmania donovani, UniProt A0A3Q8IHS4+Q8WQM6); assay: Plasmid DNA relaxation assay, LdTopIB; assay type: biochemical
[3] = test system: Trypanosoma brucei rhodesiense (bloodstream forms); assay: Antiprotozoal activity against T. brucei rhodesiense bloodstream forms; assay type: cell-based; conditions: read-out: Trypanosoma brucei rhodesiense IC50
[4] = test system: Murine macrophages BALB/c; assay: Toxicity against BALB/c murine macrophages; assay type: cell-based; conditions: Mus musculus, Macrophage, read-out: Murine macrophages BALB/c IC50
[5] = L6 cell cytotoxicity; assay type: cell-based; conditions: rat, L6 cells (rat skeletal myoblasts)
[6] = biological target: T2, hTopIB (Homo sapiens, UniProt P11387); assay: Supercoiled plasmid DNA TopIB-mediated cleavage assay, hTopIB; assay type: biochemical; conditions: 100 μM
T2 sequence (P11387 1-765): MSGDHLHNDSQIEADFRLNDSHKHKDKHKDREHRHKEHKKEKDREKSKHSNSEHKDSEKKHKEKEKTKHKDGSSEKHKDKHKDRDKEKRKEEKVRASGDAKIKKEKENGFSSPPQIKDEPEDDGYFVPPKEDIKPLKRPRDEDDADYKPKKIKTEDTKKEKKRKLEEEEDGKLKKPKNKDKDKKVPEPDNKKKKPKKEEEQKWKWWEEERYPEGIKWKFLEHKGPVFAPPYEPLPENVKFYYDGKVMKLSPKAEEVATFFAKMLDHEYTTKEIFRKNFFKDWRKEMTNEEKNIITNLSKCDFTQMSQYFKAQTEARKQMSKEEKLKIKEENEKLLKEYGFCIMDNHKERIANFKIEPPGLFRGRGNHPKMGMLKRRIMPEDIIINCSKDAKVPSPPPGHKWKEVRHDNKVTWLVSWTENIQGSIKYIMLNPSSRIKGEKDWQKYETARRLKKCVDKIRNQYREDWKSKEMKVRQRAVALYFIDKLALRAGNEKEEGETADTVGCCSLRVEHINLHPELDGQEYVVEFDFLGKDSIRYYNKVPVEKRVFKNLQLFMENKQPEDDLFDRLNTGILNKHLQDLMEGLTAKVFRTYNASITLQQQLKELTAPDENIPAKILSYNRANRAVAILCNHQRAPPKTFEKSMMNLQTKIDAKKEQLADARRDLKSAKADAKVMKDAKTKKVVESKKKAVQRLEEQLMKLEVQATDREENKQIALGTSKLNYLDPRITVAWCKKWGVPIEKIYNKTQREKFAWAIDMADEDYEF

[7] = biological target: T2, hTopIB; assay: Plasmid DNA relaxation assay, hTopIB; assay type: biochemical
[8] = biological target: T1, LdTopIB; assay: Supercoiled plasmid DNA TopIB-mediated cleavage assay, LdTopIB; assay type: biochemical
[9] = test system: L. infantum promastigotes; assay: Activity against L. infantum promastigotes; assay type: cell-based; conditions: Leishmania infantum, read-out: IC50 against L. infantum promastigotes
[10] = test system: Leishmania donovani, Trypanosoma brucei rhodesiense, Trypanosoma cruzi; assay: Antiprotozoal activity against all the studied protozoa; assay type: cell-based; conditions: read-out: IC50 values against all the studied protozoa
In short: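 In vitro growth-inhibition IC50 against L. donovani, T. cruzi and T. b. rhodesiense. Values are averages of at least two independent assays, each run in duplicate. Reference drugs in the same set are melarsoprol, benznidazole, miltefosine and podophyllotoxin.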

[11] = test system: Leishmania donovani (axenic amastigotes); assay: Antiprotozoal activity against L. donovani axenic amastigotes; assay type: cell-based; conditions: read-out: Leishmania donovani IC50
[12] = test system: fluconazole resistant Candida albicans strains; conditions: series of strains; cited from earlier work
[13] = biological target: leukotriene B4 ω-oxidase; conditions: read-out: IC50 leukotriene B4 ω-oxidase; suicide inhibitor; cited from earlier work

Structure (SMILES): OO [hydrogen peroxide]
apoptotic cells (Annexin-V-FITC) [1]: positive test

EC50 [2]: 28.7 ± 1.3 µM | IC50 [3]: 83.6 µM | inhibition of hTopIB [6]: no inhibition | EC50 [7]: > 100 µM | inhibition of hTopIB at 100 μM [7]: neither 2-TDA nor 2-HDA was inhibitory | inhibition of catalytic activity of LdTopIB ([8]; 100 μM): inhibits the catalytic activity | enzymatic activity of LdTopIB after pre-incubation ([8]; pre-incubated 15 min with 100 μM before DNA and CPT): fully inhibited | IC50 [9]: 14.9 µM | IC50 [10]: 17.8 to 83.6 µM | IC50 [11]: 17.8 µM
Structure (SMILES): CCCCCCCCCCCCCC#CC(=O)O [2-HDA, 2-hexadecynoic acid]
IC50 [4]: > 100 µM | IC50 [5]: 340 µM

Structure (SMILES): CCCCCCCCCCCC#CCCCCC(=O)O [6-ODA, 6-octadecynoic acid]
IC50 against fluconazole resistant Candida albicans strains [12]: 0.45 to 0.65 µg/mL

Structure (SMILES): CCCCCCCCCCCCCCCC#CC(=O)O [2-ODA, 2-octadecynoic acid]
EC50 [2]: 5.3 ± 0.7 µM

Structure (SMILES): Nc1nc(N)nc(Nc2ccc([As]3SCC(CO)S3)cc2)n1 (stereo not shown) [Melarsoprol, reference compound]
IC50 [3]: 0.0075 µM

EC50 [2]: 67.8 ± 1.1 µM | EC50 [7]: > 100 µM | inhibition of hTopIB at 100 μM [7]: neither 2-TDA nor 2-HDA was inhibitory | IC50 [10]: 24.7 to 255 µM
Structure (SMILES): CCCCCCCCCCCC#CC(=O)O [2-TDA, 2-tetradecynoic acid]

Structure (SMILES): CC[C@@]1(O)C(=O)OCc2c1cc1n(c2=O)Cc2cc3ccccc3nc2-1 [CPT, camptothecin, reference compound]
EC50 [2]: 0.67 ± 0.08 µM

Structure (SMILES): C#CCCCCCCCCCCCCCCCC(=O)O [17-ODA, 17-octadecynoic acid]
IC50 [13]: < 5 µM
